The source of these data is publication PMC11609979 (Chemical Science, 2024).

SMILES strings stand for the structures.

Series [1] has as its system A549 cells. Nature of the series: Seahorse MitoStress Test. It is filed as cell-based. The note with it: for Lowest concentration for inhibition of OCR, Dark: 1 h incubation, no irradiation. The method, boiled down:
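OCR/ECAR were measured by extracellular flux with sequential oligomycin, FCCP, then rotenone/antimycin A. Basal, maximal and non-mitochondrial respiration were derived. OCR IC50 was taken from maximal respiration. The phenotype map plots basal versus stressed states.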

The subject of series [2] is A549 cells. Nature of the series: Cell cytotoxicity. Format: cell-based. The settings on record: Homo sapiens, A549, 72 h, read-out: IC50 (±St. Dev.) Light. An outline of the steps: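 A549 cells were exposed to test compound and viability was read 72 h after treatment. Dark samples were protected from light. IC50 was taken from dose–response curves, n = 3.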
For series [3], the system named is A549 cells. Nature of the series: Seahorse Glycolytic Rate Test. The note with it: irradiation with red light 660 nm. It is filed as cell-based. The method, boiled down:
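A549 cells were incubated 1 h with test compound, kept dark or irradiated. Irradiation used indigo 450 nm light (485 mW cm^-2) or red 660 nm light (16 mW cm^-2). Concentrations were chosen from light/dark cytotoxicity to keep cells viable. Glycolysis was blocked by 2-deoxyglucose injection, then non-glycolytic acidification was measured. Mitochondrial acidification was also read out.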

For series [4] the following is noted: cited from earlier work.

In the case of `N.N.[Cl][Pt][Cl]` [Cisplatin], the “Lowest concentration for inhibition of OCR, Dark” value in series [1] (A549 cells) is over 20 µM.
Broadly, the log P is a log measure of how a compound divides between an organic and an aqueous phase. For `CCCCCCOC(C)c1c(C)c2cc3nc(c4c5[nH]c(cc6nc(cc1[nH]2)C(C)=C6CC)c(C)c5C(=O)C4)[C@@H](CCC(=O)O)[C@@H]3C` (stereo partly shown) [HPPH, 2-(1-hexyloxyethyl)-2-devinylpyropheophorbide-a], the IC50 in series [2] came out at 3.7 µM; in series [1] (Homo sapiens, A549, read-out: OCR IC50 (from maximal respiration dose-response)) it was 1.2 µM. Also, the “Concentration with PER showing no glycolytic activity” value in series [3] worked out at 10 µM. Also, the “log P” value in series [4] is about 6.0. For the same molecule, the “Cellular respiration in the absence of light” value in series [1] (A549 cells, 1 h, dark, Fig. 3A and C) is reported as “unaffected”. Further, the “Lowest concentration for inhibition of OCR, Dark” value in series [1] (A549 cells) turned out to be 3 µM. The “Cellular respiration following irradiation” value in series [1] (A549 cells, indigo light for 3, red light (660 nm) for HPPH, Fig. 3B and D) was “marked concentration-dependent decrease”. The “Fold lower than the IC50 for cytotoxicity (quiescent phenotype concentration)” value in series [1] (A549 cells, red light) came to 10 fold. Moreover, the “Concentration inducing the quiescent phenotype” value in series [1] (A549 cells, red light, Fig. S10) stood at 0.37 µM.
